# Experimental data: article PMC11252475 (Acta Pharmaceutica Sinica. B, 2024)
# Key:
# NaV1.5 = NaV1.5 (Homo sapiens, UniProt Q14524); test: Cell membrane chromatography; assay type: binding; conditions: capacity factor k′; reflects potential cardiac toxicity; k′ < 0 labeled as 0
# rats [1] = test: Cutaneous trunci pinprick model; assay type: in vivo, rat; conditions: 62.3 mmol/L, subcutaneous
# In short: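 Male SD rats under 1%–3% isoflurane had about 6 cm × 6 cm of back shaved, swabbed with alcohol and split into four areas. Test compound (62.3 mmol/L) was given by s.c. infiltration. Pinprick scored 1 for no response and 0 for response. Duration ran from onset to expiration, expressed as mean-score MPE. Effective block was ≥50% MPE; complete block was 100% MPE.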
# rats [2] = test: Sciatic nerve block model; assay type: in vivo, rat; conditions: 62.3 mmol/L near sciatic nerve
# In short: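 Test compound (62.3 mmol/L) was injected near the sciatic nerve. Hind limbs were tested every 30 min until back to pre-test baseline. Sensory: paw withdrawal latency on a 55 °C hotplate, timed by stopwatch. Motor: extensor postural thrust in grams on a digital balance. Recovery was 50% of baseline.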
# rats [3] = test: CFA-induced chronic plantar inflammatory pain model; assay type: in vivo, rat; conditions: 62.3 mmol/L, 0.2 mL subcutaneous at swollen foot
# In short: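 Male SD rats (6–8 weeks, 250–300 g) under 1%–3% isoflurane had CFA injected into the right foot. Test compound (62.3 mmol/L, 0.2 mL) or equal-volume saline was given s.c. at the swollen site. Electronic von Frey stimulation to the side of the foot every 10 min after onset. Anesthesia failed when the value fell to half the limb-weight-to-baseline difference or below.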
# rats [4] = test: Plantar incisional pain model; assay type: in vivo, rat; conditions: 0.2 mL near incision
# In short: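 Rats with a plantar incision received test compound or saline, 0.2 mL, near the incision. Local anesthesia was assessed by von Frey stimulation of the lateral sole.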
# [5] = test system: NaV currents in rat dorsal root ganglion (DRG) neurons; test: Whole-cell patch clamp, sodium current in DRG neurons; assay type: cell-based
# In short: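 Male rat DRG neurons (180–200 g donors) were dissociated with collagenase IV (2 mg/mL) then trypsin (10 mg/mL) for 30 min, plated on poly-L-lysine and grown in Neurobasal with FBS and B27. Whole-cell voltage clamp used 3–4 MΩ electrodes. I/V steps ran from −90 to +40 mV in 10 mV increments, 50 ms each.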
# [6] = test system: NaV currents in rat trigeminal neuron (TG) neurons; test: Whole-cell patch clamp, sodium current in TG neurons; assay type: cell-based
# [7] = Systemic toxicity, intravenous; conditions: ICR, mouse, in vivo
# [8] = Systemic toxicity, subcutaneous injection; assay type: in vivo, rat; conditions: Sprague-Dawley, rat, in vivo, sc
# SD rats = test: Systemic toxicity, subcutaneous injection; assay type: in vivo, rat; conditions: TI = LD50/ED50, s.c.
# hERG channel = hERG channel (Homo sapiens, UniProt Q12809); test: hERG potassium current inhibition; assay type: cell-based
# in vitro [9] = assay type: in vitro ADME; conditions: rat, microsomes, pH 7.4
# in vitro [10] = assay type: in vitro ADME; conditions: human, microsomes, pH 7.4
# [11] = Pharmacokinetics after subcutaneous injection; assay type: in vivo; conditions: male, Sprague-Dawley, rat, plasma, sc, 62.3 mmol/L
# rats [12] = test: Dental pulp injury pain model; assay type: in vivo, rat; conditions: compared with AT
# In short: (§1)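 Oral pain models in rats under 1%–3% isoflurane, with test compound given as local anesthetic. Food intake and body-weight change were measured on a precision balance over 24 h. Facial grooming was video-recorded for 1 h after dosing.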
# rats [13] = test: Gingival incision pain model; assay type: in vivo, rat
# In short: as §1
# rats [14] = test: Tooth extraction pain model; assay type: in vivo, rat
# In short: as §1
# IL-1β, IL-6, TNFα = test: LPS-induced inflammatory factor expression; assay type: cell-based, rat; conditions: LPS 24 h, DRG neurons and PC12 cells; similar to LD, stronger than AT
# NLRP3 inflammasome = NLRP3 inflammasome activation after LPS; assay type: cell-based, rat
# In short: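 DRG neurons and NGF-differentiated PC12 cells, with LPS given before or together with test compound. ASC specks: 3% paraformaldehyde 15 min, 0.5% Triton X-100 15 min, 5% BSA 2 h, anti-ASC 1:200 overnight at 4 °C, secondary 1:500 1 h in the dark, DAPI, fluorescence microscopy. Western blot: PVDF, 5% milk 2 h, anti-NLRP3 and anti-caspase-1 1:1000 overnight at 4 °C.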
# DRG neurons = test: LPS-induced ROS production, cytoplasmic mtDNA release, 8-OHdG; assay type: cell-based, rat; conditions: PC12 cells
# rats [15] = test: Local anesthetic toxicity, blood biochemistry and organ pathology; assay type: in vivo, rat
# In short: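 Test compound was given in the rat sciatic nerve block model. Rats were killed at 7 and 14 days. Sciatic nerve and surrounding tissue were HE-stained and inflammatory cells counted in equal-sized areas (nerve:surrounding 1:1). Serum ALT, AST, LDH, α-HBDH, CREA and UREA were run on an automatic analyser. Heart, liver and kidney were HE-stained for pathology.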
# Sequence of NaV1.5 (Q14524 whole entry): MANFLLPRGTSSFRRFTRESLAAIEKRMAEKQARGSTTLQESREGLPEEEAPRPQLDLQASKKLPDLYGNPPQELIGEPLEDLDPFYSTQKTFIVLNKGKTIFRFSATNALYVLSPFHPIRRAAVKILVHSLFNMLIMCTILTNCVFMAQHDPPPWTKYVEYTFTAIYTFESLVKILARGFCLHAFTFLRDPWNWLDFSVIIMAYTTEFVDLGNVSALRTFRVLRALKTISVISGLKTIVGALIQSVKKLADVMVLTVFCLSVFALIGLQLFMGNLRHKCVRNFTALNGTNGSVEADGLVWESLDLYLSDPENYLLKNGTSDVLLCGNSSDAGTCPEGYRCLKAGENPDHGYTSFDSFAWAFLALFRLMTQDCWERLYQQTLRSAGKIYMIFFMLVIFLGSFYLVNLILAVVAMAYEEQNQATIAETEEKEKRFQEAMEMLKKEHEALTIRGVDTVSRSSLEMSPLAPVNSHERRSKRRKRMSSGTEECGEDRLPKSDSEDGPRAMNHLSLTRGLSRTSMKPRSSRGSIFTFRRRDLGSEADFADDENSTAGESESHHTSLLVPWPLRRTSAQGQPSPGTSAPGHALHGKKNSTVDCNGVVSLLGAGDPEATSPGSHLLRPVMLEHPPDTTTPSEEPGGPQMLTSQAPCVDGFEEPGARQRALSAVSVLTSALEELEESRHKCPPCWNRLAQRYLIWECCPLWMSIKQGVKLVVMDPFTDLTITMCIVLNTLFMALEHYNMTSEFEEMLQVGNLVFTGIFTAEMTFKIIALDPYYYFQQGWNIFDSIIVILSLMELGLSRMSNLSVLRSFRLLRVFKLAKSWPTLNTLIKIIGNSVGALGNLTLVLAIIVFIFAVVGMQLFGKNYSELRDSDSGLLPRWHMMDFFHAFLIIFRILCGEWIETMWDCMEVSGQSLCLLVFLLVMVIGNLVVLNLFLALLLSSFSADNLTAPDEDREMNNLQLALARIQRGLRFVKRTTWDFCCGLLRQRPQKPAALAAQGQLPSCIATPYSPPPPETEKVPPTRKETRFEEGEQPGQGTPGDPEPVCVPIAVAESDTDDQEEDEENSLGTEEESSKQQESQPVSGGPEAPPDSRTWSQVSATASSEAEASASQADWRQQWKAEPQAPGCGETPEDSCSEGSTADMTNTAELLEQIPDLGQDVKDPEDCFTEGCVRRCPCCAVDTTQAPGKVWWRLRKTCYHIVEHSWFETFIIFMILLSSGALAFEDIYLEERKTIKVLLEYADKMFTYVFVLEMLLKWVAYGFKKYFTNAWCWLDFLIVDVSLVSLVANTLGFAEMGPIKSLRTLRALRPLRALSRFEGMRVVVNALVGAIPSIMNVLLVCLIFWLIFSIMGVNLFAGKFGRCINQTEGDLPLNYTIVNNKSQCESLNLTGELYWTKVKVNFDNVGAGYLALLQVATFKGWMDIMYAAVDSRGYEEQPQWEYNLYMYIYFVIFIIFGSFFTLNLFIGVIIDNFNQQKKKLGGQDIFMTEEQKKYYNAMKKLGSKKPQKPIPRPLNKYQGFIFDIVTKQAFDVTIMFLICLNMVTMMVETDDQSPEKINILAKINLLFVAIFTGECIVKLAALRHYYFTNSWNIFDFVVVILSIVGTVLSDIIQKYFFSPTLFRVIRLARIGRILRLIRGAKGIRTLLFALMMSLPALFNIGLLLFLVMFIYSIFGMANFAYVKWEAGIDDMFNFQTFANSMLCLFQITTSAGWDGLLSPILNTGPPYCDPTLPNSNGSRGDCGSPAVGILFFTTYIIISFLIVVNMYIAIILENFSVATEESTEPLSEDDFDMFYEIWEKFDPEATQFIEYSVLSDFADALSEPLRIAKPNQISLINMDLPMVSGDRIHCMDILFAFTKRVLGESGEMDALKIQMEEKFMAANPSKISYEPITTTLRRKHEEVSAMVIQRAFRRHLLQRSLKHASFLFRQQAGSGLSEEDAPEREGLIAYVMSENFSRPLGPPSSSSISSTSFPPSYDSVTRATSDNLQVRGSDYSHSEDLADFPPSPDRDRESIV
# Sequence of hERG channel (Q12809 whole entry): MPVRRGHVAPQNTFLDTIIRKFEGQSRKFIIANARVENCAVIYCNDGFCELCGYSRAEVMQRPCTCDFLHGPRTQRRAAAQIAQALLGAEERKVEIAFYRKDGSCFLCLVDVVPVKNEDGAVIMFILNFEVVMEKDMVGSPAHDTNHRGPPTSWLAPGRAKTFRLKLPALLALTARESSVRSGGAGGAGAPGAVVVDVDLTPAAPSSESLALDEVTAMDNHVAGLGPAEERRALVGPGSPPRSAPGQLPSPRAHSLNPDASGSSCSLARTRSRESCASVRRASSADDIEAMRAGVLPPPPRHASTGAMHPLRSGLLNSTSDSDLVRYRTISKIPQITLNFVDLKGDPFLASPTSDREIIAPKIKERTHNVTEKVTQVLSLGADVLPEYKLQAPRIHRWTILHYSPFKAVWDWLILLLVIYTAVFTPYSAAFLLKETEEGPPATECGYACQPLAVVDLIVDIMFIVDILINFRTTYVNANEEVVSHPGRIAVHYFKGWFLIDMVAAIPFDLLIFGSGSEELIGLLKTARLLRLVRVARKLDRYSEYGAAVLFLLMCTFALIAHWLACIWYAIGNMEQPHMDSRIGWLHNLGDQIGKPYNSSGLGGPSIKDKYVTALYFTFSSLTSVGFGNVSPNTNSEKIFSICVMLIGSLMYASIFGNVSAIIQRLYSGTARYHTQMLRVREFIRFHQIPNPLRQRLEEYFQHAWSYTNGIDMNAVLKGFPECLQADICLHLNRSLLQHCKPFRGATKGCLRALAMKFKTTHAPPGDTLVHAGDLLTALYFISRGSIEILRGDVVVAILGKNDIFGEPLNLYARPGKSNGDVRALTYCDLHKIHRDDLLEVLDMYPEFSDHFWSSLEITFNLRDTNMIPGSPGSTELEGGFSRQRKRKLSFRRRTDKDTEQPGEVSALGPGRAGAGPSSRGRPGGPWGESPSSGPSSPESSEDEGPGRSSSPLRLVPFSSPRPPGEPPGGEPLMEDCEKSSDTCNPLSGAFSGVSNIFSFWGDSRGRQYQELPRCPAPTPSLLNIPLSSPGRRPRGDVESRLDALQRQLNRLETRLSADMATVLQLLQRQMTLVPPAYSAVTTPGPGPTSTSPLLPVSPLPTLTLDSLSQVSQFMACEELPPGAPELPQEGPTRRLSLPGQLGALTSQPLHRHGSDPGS
compound,measurement,setting,value
"CCCCN1CCN(C(C)C(=O)Nc2c(C)csc2C(=O)OC)CC1 (centres unmarked) [AT-17, Methyl 3-(2-(4-butylpiperazin-1-yl)propanamido)-4-methylthiophene-2-carboxylate]",k′ NaV1.5,NaV1.5,22.4
same,subcutaneous infiltration duration,rats [1],400 min
same,motor block duration,rats [2]; extensor postural thrust,260 min
same,duration of effective sensory blockade,rats [2]; hotplate test,200 min
same,duration of action (anesthesia) under CFA-induced chronic inflammation,rats [3],83.3 min
same,anesthesia result in acute inflammation model through plantar incision,rats [4],improved results
same,IC50,"[5]; F-11 rat/mouse fusion cell line, DRG neuron, read-out: IC50 sodium current",31.6 ± 2.07 µM
same,reduction in the peak current compared to AT (I‒V relationship),[5]; rat DRG neurons,36.35%
same,reduction in peak current compared to AT (I‒V relationship),[6],10.56%
same,LD50,[7],43.5 mg/kg
same,LD50 at 24 h,[8],424 mg/kg
same,TI,SD rats,149.17
same,inhibition at 100 μM/L,hERG channel,38%
same,half-life,in vitro [9],1.03 h
same,half-life,in vitro [10],1.25 h
same,AUC(0-t),[11],5550 ng·h/mL
same,Tmax,[11],1 h
same,half-life,[11],0.823 h
same,weight loss and pain-related decreases in food intake,rats [12],more effective
same,face grooming frequency,rats [13],significantly lowered
same,recovery in body weight and food intake,rats [13]; compared with AT,more pronounced recovery
same,weight loss and food intake,rats [14],significantly mitigating
same,"inflammatory factors (IL-1β, IL-6, TNFα) expression","IL-1β, IL-6, TNFα",significantly inhibited
same,LPS-induced ASC speck formation,"NLRP3 inflammasome; DRG neurons, PC12 cells",inhibits
same,"NLRP3, ASC, and pro-Casp1 expression","NLRP3 inflammasome; LPS, acute and chronic conditions",modestly reduced
same,"LPS-induced ROS production, cytoplasmic mtDNA release, and 8-OHdG levels",DRG neurons,reduced
same,"ALT, AST, LDH, α-HBDH, CREA, UREA levels vs control group","rats [15]; rats, 7 days and 14 days post-administration",no marked differences
same,"pathological assessment of heart, liver, and kidney vs control group","rats [15]; rats, local administration to the sciatic nerve",no significant pathological changes
same,number of inflammatory cells in tissues compared with AT,"rats [15]; sciatic nerve block model, HE, ImageJ",significantly lower
